Source: PubChem
Sampled rows, rich in hits. Any-hit rate of the full collection: about 5.2%.
M1 agonist: activates the M1 muscarinic receptor. B-score at 10 µM. CHO-M1 cells, Fluo-4 calcium fluorescence, agonist mode; stronger effect = higher value. actives 3% (n = 64,000);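 active = fluorescence rise, raw or as B-score row- and column-corrected plate score, outside the 99.7% band of its plate's samples, either direction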
WNV protease inh: WNV NS2B-NS3 proteinase inhibition. actives 0.18% (n = 65,000). z-score (test concentration not listed). P06935. WNV NS2B-NS3 protease, fluorogenic substrate Ex360/Em465; stronger effect = lower value. AID 577; in the data active = z-score below about -3
Target sequence (P06935 1371-1501 limits assumed): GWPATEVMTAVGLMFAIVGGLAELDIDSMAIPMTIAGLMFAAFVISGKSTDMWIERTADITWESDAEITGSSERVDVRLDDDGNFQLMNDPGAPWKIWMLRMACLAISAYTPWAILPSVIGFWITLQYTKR
Target sequence (P06935 1502-1679 limits assumed): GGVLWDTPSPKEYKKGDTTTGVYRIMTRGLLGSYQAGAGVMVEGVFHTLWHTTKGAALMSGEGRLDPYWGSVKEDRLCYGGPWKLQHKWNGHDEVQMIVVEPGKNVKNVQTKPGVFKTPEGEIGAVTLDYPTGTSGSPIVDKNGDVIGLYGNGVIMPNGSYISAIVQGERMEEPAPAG
Ecoli WT expand: growth inhibitors of E. coli BW25113 wild type; OD600 absorbance; growth inhibition, % at 100 µM; actives 0.15% (n = 98,000);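 active = growth inhibition above about 50% at one test dose, limit read from the data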;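 note: growth measured after 20 h incubation at 37 °C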
tolC growth inh: growth inhibitors of E. coli BW25113 tolC mutant. OD615. growth inhibition, % at 10 µM (by protocol). actives 2.2% (n = 65,000);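 active = growth inhibition at or above a cutoff equal to the mean over every tested compound plus 3 SD, cut at about 60% in these data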;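 note: growth measured after 20 h incubation at 37 °C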
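test system = E. coli BW25113 ΔtolC::kan bacteria | medium = LB with kanamycin 50 µg/mL | signal = OD at 615 nm | schedule = 37 °C, 20 h exposure | evaluation = % inhibition of E. coli growth | compound dosing = one dose of 10 µM final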
AP complement: orthogonal test for alternative complement pathway inhibitors. Human serum alternative complement pathway, LPS-coated ELISA, C3 deposition; tested in compound mixtures. inhibition, % at 5 µM. actives 0.08% (n = 62,000);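 active = inhibition above 30% in each of the two pooled mixtures holding the compound, so the lower value exceeds 30%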
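Assay system: Human serum alternative complement pathway, C3 deposition on LPS-coated wells | Incubation: 1 h serum-compound exposure at 37 °C | Doses: 5 µM per compound in ten-compound mixtures | Read-out: Percent inhibition | Technique: ELISA with HRP anti-human C3 antibody, TMB substrate, absorbance 450 nm | Replication: Two pool placements per compound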
M1 antagonist: blocks the rat M1 muscarinic receptor response to acetylcholine. P08482. CHO-M1 cells, Fluo-4 calcium, ACh EC80 antagonist mode; stronger effect = lower value. B-score at 10 µM. actives 3.4% (n = 64,000). AID 628;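 active = calcium fluorescence response, raw or row-and-column corrected B-score, differing from the plate sample mean either way at a set confidence level, mostly lower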
M1 antag confirm: M1 muscarinic receptor (rat) antagonism, confirmed; shares compounds with M1 antagonist; CHO-M1 cells, Fluo-4 calcium, ACh EC80 antagonism; stronger effect = lower value; calcium response (max-min fluorescence) at 10 µM; actives 43% (n = 1,700); AID 677;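 active = calcium response below the same-plate mean of wells given acetylcholine alone at its 80%-effect dose, minus 3 SD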
mGluR4 antag: mGluR4 (human) activity, M1 antagonist secondary assay; fluorescence response (max-min) at 10 µM; AID 678; CHO-mGluR4 calcium flux, Fluo-4 fluorescence, glutamate EC80; stronger effect = lower value; shares compounds with M1 antagonist; actives 0.9% (n = 1,700);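 active = fluorescence response below the plate's average for near-maximal glutamate wells, less 3 SD of those wells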;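 note: raw unnormalized fluorescence span taken in the window right after glutamate addition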
Large screens that a line does not name were inactive (follow-up assays come after a bar, where shown).

Cc1nn(-c2ccccn2)c2c1C(c1ccccn1)C1=C(CCCC1=O)N2 (stereo not given)	none (no result: M1 agonist, WNV protease inh, tolC growth inh, AP complement, M1 antagonist)
CCn1nnnc1NCc1cccn1C	none
O=C(CCNS(=O)(=O)c1cccc2nsnc12)NCCc1ccccc1	none
Cc1ccc(Cn2nnc3c(=O)n(Cc4cccc(C)c4)cnc32)cc1	M1 antagonist -3.4 (no result: AP complement) | M1 antag confirm 481 | mGluR4 antag inactive
c1ccc(-c2oc3ncnc(NCCCn4ccnc4)c3c2-c2ccccc2)cc1	tolC growth inh 98, M1 antagonist -3.9 | M1 antag confirm inactive | mGluR4 antag 145
O=C(c1ccc(S(=O)(=O)N2CCCCCC2)cc1)N1CCN(c2ccccn2)CC1	M1 antagonist -2.15 | M1 antag confirm 507 | mGluR4 antag inactive
COc1cc2c(=O)n(Cc3ccccc3)c(=O)n(CC(=O)C(C)(C)C)c2cc1OC	M1 antagonist -2.1 (no result: Ecoli WT expand) | M1 antag confirm inactive | mGluR4 antag inactive
CC1(C)CC(N2CCC(=O)N(C3CC(C)(C)NC(C)(C)C3)C2)CC(C)(C)N1	M1 antagonist -3.2 | M1 antag confirm inactive | mGluR4 antag inactive
CCOC(=O)CSc1nc(C(C)(C)C)cc(C(F)(F)F)c1C#N	none (no result: M1 agonist, WNV protease inh, tolC growth inh, AP complement, M1 antagonist)
CCCC(=O)NCCCc1nc2ccccc2n1C(C)C	none
CCN1CCN(c2ncc(C(=O)Nc3c(F)cc(F)cc3Br)c3ccccc23)CC1	M1 antagonist -10 | M1 antag confirm 201 | mGluR4 antag inactive
Cc1ccc2c(c1)N(CCC(=O)NC1CC1)C(=O)C(C)O2 (stereo not given)	M1 antagonist -4 | M1 antag confirm inactive | mGluR4 antag inactive
Cc1ccc(NC(=O)Cn2cccc2)c(Br)c1	M1 antagonist -2.9 | M1 antag confirm inactive | mGluR4 antag inactive
COc1ccc(C2CCCN2C(=O)Nc2cccc(C(C)=O)c2)cc1OC (stereo not given)	M1 antagonist -2.5 | M1 antag confirm inactive | mGluR4 antag inactive
Cc1ccc2cc3cc(C(=O)NCCCN4CCc5ccccc5C4)oc3nc2c1	M1 antagonist -3.4 | M1 antag confirm inactive | mGluR4 antag inactive
CCN(CC)CCNC(=O)c1cc2c(-c3ccc(Cl)cc3)nn(C)c2s1	M1 antagonist -2.9 | M1 antag confirm inactive | mGluR4 antag inactive
CCOC(=O)CCc1c(C)c2ccc(OCc3nn[nH]n3)cc2oc1=O	none (no result: M1 agonist, M1 antagonist)
O=C(O)c1ccccc1C(=O)N(Cc1ccccc1)Cc1ccccc1	none (no result: M1 agonist, WNV protease inh, tolC growth inh, AP complement, M1 antagonist)
Nc1nnc(N2CCCCC2)s1	none
COC(=O)c1cc(Br)c(=O)n(CCc2ccc(F)cc2)c1	M1 antagonist -4 | M1 antag confirm inactive | mGluR4 antag inactive
O=C(CN1CCN(CCOCCO)CC1)N1c2ccccc2Sc2ccc(Cl)cc21	M1 antagonist -17 | M1 antag confirm 24 | mGluR4 antag inactive
CCCc1cc(N2CCCC(C(=O)NCC)C2)n2ncnc2n1 (stereo not given)	none
CCSc1nc2c([nH]c3ccccc32)c(=O)n1C	M1 antagonist -4.2 | M1 antag confirm inactive | mGluR4 antag inactive
O=C(Nc1ccc2c(c1)OCCO2)C1CCCN(S(=O)(=O)Cc2ccccc2)C1 (stereo not given)	none
COc1cccc(-c2nc(NCCN3CCOCC3)c3ccccc3n2)c1O	none (no result: AP complement)
O=C(Nc1ccccc1)OC(CN1CCCCC1)C(F)(F)F (stereo not given)	none (no result: M1 agonist, WNV protease inh, tolC growth inh, AP complement, M1 antagonist)
Cc1cc(Br)c(S(=O)(=O)n2nnc3ccccc32)cc1C	M1 antagonist -12 | M1 antag confirm inactive | mGluR4 antag inactive
C=CCn1c(SCc2nc3ccccc3nc2C)nnc1-c1ccoc1C	none
O=C(OCCCN1CCCC1)C1(c2ccccc2)CCCC1	M1 antagonist -18 | M1 antag confirm 27 | mGluR4 antag inactive
COc1cc(C(=O)N(CCc2ccccc2)C2CC3CCC(C2)N3C)cc(OC)c1OC (stereo not given)	none
Cc1ccc(C(=O)N2CCN(c3ccccc3)CC2)cc1C	none
CCC(=O)Nc1cccc(NC(=O)c2ccc3c(c2)OCCO3)c1	M1 antagonist -2.6 | M1 antag confirm inactive | mGluR4 antag inactive
CC1CCC(C(=O)c2c(O)c3ccccc3oc2=O)CC1 (stereo not given)	none (no result: M1 agonist, WNV protease inh, tolC growth inh, AP complement, M1 antagonist)
CCOC(=O)Cn1c(=O)oc2cc(S(=O)(=O)N3CCc4ccccc43)ccc21	M1 antagonist -3.7 | M1 antag confirm inactive | mGluR4 antag inactive
Cn1c(CCN2CCCCC2)nc2cc(NC(=O)Nc3ccccc3)ccc21	M1 antagonist -4.4 | M1 antag confirm 194 | mGluR4 antag inactive
Cc1cccc(OCC(=O)Nc2ccc3c(c2)OCCO3)c1	M1 antagonist -5 | M1 antag confirm inactive | mGluR4 antag inactive
COC(=O)c1ccc(/C=C(\C#N)c2nc3ccccc3s2)cc1	none (no result: M1 agonist, WNV protease inh, tolC growth inh, AP complement, M1 antagonist)
CCCCN(C(=O)c1ccc(Cl)cc1)C1CC2CCC(C1)N2C (stereo not given)	M1 antagonist -2.1 | M1 antag confirm 369 | mGluR4 antag inactive
CCn1c(CNc2ccccc2Cl)nnc1SCC(=O)NCc1ccccc1	M1 antagonist -3 | M1 antag confirm 465 | mGluR4 antag inactive
Cn1c(=O)oc2cc(S(=O)(=O)N3CCCc4ccccc43)ccc21	none
COC(=O)c1c(NC(=O)CSc2nnnn2-c2ccccc2)sc2c1CCC(C)C2 (stereo not given)	none
Cc1cn(S(=O)(=O)c2ccc(Br)c3ccccc23)cn1	none
CC1(C)CC(=O)c2c(nn(-c3ccccc3)c2N)C1	M1 antagonist -2.4 | M1 antag confirm inactive | mGluR4 antag inactive
Cc1cc(NC(=O)Cc2ccccc2)nc2c1c(=O)oc1ccccc12	none (no result: M1 agonist, WNV protease inh, tolC growth inh, AP complement, M1 antagonist)
NS(=O)(=O)c1ccc(NC(=O)c2ccccc2C(=O)N2CCCCC2)cc1	none
O=C(Nc1ccc(N2CCCCC2)cc1)c1cccnc1Cl	none (no result: M1 agonist, WNV protease inh, tolC growth inh, AP complement, M1 antagonist)
CCCCN1C(=O)c2ccc(C(=O)Nc3c(N)n(CCCC)c(=O)n(C)c3=O)cc2C1=O	none
CCC(=O)Nc1ccc(NC(=O)c2ccc3c(c2)OCO3)cc1	none (no result: M1 agonist, WNV protease inh, tolC growth inh, AP complement, M1 antagonist)
Cn1c(CCN2CCCCC2)nc2cc(NS(=O)(=O)c3ccccc3)ccc21	M1 antagonist -5.2 | M1 antag confirm 448 | mGluR4 antag inactive
N#Cc1nc(Cc2ccccc2)oc1N1CCC(Cc2ccccc2)CC1	none
COc1ccc(C2C(C(=O)c3sc(C)nc3C)=C(O)C(=O)N2CCN(C)C)cc1 (stereo not given)	M1 antagonist -10.9 | M1 antag confirm inactive | mGluR4 antag inactive
Oc1ccccc1-c1nc(NCCN2CCOCC2)c2ccccc2n1	M1 antagonist -2.8 (no result: AP complement) | M1 antag confirm inactive | mGluR4 antag inactive
